{
  "source": "ChEMBL document CHEMBL3098105",
  "about": "“7,7'-Diazaindirubin--a small molecule inhibitor of casein kinase 2 in vitro and in cells” (Bioorg Med Chem, 2014)",
  "key": {"[1]": {"molecular_target": "Cyclin-dependent kinase 4/cyclin D1 (Homo sapiens) (UniProt P11802+P24385)", "experiment": "Inhibition of CDK4/CycD1 (unknown origin) assessed as residual activity at 1 uM relative to control", "format": "protein-complex assay"}, "CAKI-1": {"test_system": "CAKI-1", "experiment": "Antiproliferative activity against human CAKI-1 cells after 3 days by sulforhodamine B assay", "format": "functional", "settings": "CAKI-1, 72 h", "in_short": "(§1)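 Tested in the NCI 60 cell line panel. GI50 is the concentration giving 50% inhibition of cell growth, and values are the mean of two series of tests.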"}, "M14": {"test_system": "M14", "experiment": "Antiproliferative activity against human M14 cells after 3 days by sulforhodamine B assay", "format": "functional", "settings": "M14, 72 h", "in_short": "as §1"}, "SNB-19": {"test_system": "SNB-19", "experiment": "Antiproliferative activity against human SNB19 cells after 3 days by sulforhodamine B assay", "format": "functional", "settings": "SNB-19, 72 h"}, "KM12": {"test_system": "KM12", "experiment": "Antiproliferative activity against human KM12 cells after 3 days by sulforhodamine B assay", "format": "functional", "settings": "KM12, 72 h", "in_short": "as §1"}, "[2]": {"molecular_target": "Serine/threonine-protein kinase ULK3 (Homo sapiens) (UniProt Q6PHR2)", "experiment": "Inhibition of human ULK3 assessed as residual activity at 1 uM relative to control"}, "[3]": {"molecular_target": "Mitogen-activated protein kinase 13 (Homo sapiens) (UniProt O15264)", "experiment": "Inhibition of human SAPK4 assessed as residual activity at 1 uM relative to control"}, "[4]": {"molecular_target": "Mitogen-activated protein kinase 11 (Homo sapiens) (UniProt Q15759)", "sequence (Q15759 whole entry)": "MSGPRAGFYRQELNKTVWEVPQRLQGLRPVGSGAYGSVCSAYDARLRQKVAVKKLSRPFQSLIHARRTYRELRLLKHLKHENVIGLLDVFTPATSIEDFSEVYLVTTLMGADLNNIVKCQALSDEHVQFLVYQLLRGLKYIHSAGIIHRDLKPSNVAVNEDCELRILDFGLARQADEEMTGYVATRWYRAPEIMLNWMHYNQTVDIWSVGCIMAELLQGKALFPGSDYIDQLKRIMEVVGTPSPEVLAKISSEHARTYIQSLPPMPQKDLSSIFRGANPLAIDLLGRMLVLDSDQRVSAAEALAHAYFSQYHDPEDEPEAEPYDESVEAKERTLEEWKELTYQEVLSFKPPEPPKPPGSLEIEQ", "experiment": "Inhibition of human SAPK2beta assessed as residual activity at 1 uM relative to control"}, "[5]": {"molecular_target": "Mitogen-activated protein kinase 14 (Homo sapiens) (UniProt Q16539)", "sequence (Q16539 whole entry)": "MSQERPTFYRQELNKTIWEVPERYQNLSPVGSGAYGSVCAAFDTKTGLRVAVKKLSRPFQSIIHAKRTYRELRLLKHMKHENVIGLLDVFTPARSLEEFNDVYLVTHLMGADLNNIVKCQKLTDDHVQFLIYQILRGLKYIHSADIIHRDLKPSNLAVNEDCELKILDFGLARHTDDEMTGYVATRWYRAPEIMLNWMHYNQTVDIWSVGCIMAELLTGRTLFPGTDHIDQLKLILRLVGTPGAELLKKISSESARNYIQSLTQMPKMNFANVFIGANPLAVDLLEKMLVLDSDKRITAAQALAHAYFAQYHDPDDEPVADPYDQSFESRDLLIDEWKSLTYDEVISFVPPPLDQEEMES", "experiment": "Inhibition of human SAPK2alpha assessed as residual activity at 1 uM relative to control"}, "[6]": {"molecular_target": "Ribosomal protein S6 kinase alpha-2 (Homo sapiens) (UniProt Q15349)", "experiment": "Inhibition of human Rsk3 assessed as residual activity at 1 uM relative to control"}, "[7]": {"molecular_target": "Rho-associated protein kinase 2 (Homo sapiens) (UniProt O75116)", "experiment": "Inhibition of human ROCK-2 assessed as residual activity at 1 uM relative to control"}, "[8]": {"molecular_target": "Proto-oncogene tyrosine-protein kinase receptor Ret (Homo sapiens) (UniProt P07949)", "sequence (P07949 whole entry)": "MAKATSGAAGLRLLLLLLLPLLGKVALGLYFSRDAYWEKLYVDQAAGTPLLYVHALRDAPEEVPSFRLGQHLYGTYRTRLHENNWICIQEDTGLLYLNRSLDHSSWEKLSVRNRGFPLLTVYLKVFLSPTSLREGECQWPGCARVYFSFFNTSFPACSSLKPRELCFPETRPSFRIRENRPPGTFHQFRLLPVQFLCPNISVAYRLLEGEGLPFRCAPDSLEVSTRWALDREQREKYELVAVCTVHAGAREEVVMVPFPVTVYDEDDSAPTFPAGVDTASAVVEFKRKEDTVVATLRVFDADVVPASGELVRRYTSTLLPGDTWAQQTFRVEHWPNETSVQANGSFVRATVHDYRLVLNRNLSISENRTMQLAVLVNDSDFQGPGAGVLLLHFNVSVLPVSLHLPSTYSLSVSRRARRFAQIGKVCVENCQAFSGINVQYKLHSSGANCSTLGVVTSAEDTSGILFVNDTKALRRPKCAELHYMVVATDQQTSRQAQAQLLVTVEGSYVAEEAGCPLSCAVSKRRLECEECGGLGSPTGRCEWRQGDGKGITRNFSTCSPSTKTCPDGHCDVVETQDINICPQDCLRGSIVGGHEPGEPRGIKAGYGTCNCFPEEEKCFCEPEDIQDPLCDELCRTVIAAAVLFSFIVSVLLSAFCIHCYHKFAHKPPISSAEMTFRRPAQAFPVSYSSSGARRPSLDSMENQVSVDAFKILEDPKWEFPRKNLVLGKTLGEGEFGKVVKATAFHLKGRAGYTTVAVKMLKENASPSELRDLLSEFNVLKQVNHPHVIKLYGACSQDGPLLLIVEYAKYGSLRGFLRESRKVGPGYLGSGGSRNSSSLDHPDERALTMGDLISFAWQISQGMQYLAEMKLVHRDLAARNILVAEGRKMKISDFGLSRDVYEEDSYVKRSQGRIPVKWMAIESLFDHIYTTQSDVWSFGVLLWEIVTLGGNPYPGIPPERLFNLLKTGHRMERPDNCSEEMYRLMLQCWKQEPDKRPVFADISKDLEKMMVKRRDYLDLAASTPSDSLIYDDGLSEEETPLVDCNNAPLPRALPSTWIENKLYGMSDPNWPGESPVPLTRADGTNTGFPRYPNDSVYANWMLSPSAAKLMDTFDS", "experiment": "Inhibition of human Ret assessed as residual activity at 1 uM relative to control"}, "[9]": {"molecular_target": "Serine/threonine-protein kinase PLK3 (Homo sapiens) (UniProt Q9H4B4)", "experiment": "Inhibition of human Plk3 assessed as residual activity at 1 uM relative to control"}, "[10]": {"molecular_target": "Serine/threonine-protein kinase PLK1 (Homo sapiens) (UniProt P53350)", "experiment": "Inhibition of human Plk1 assessed as residual activity at 1 uM relative to control"}, "[11]": {"molecular_target": "cGMP-dependent protein kinase 1 (Homo sapiens) (UniProt Q13976)", "experiment": "Inhibition of human PKG1alpha assessed as residual activity at 1 uM relative to control"}, "SR": {"test_system": "SR", "experiment": "Antiproliferative activity against human SR cells after 3 days by sulforhodamine B assay", "format": "functional", "settings": "72 h"}, "K562": {"test_system": "K562", "experiment": "Antiproliferative activity against human K562 cells after 3 days by sulforhodamine B assay", "format": "functional", "settings": "K562, 72 h", "in_short": "as §1"}, "MCF7": {"test_system": "MCF7", "experiment": "Cell cycle arrest in human MCF7 cells assessed as accumulation at S phase at 1 uM after 24 hrs using propidium iodide staining by FACS analysis (reference value: 18.59%)", "format": "functional"}, "[12]": {"molecular_target": "Casein kinase II (Homo sapiens) (UniProt P67870+P68400+P19784)", "experiment": "Inhibition of CK2 in human MCF7 cells assessed as reduction of Akt phosphorylation at S473 at 0.25 to 8 uM after 2 hrs by Western blot analysis", "format": "cell-based", "in_short": "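Cells were lysed in urea lysis buffer (6 M urea, NaF, Na3VO4, protease inhibitors). 20–40 µg protein was run on 10% SDS-PAGE and detected by ECL. Primary antibodies (pAkt S473, PARP, β-actin loading control) were used at 1:1000 overnight at 4 °C. DMSO was the vehicle control. For the pAkt blots, cells were treated for 2 h with Ly294002 as positive control.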"}, "[13]": {"molecular_target": "Protein kinase C epsilon type (Homo sapiens) (UniProt Q02156)", "experiment": "Inhibition of human PKCepsilon assessed as residual activity at 1 uM relative to control"}, "[14]": {"molecular_target": "Serine/threonine-protein kinase MARK2 (Homo sapiens) (UniProt Q7KZI7)", "experiment": "Inhibition of human PAR1Balpha assessed as residual activity at 1 uM relative to control"}, "[15]": {"molecular_target": "Serine/threonine-protein kinase Nek6 (Homo sapiens) (UniProt Q9HC98)", "sequence (Q9HC98 whole entry)": "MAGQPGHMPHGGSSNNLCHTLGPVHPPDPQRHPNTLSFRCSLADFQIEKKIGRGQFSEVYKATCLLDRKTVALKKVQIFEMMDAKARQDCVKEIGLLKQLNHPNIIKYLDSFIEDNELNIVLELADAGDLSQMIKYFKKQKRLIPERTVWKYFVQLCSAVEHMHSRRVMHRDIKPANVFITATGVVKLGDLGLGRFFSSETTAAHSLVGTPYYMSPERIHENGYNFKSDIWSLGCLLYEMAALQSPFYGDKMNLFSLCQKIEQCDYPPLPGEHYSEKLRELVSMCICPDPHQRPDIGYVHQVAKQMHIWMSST", "experiment": "Inhibition of human NEK6 assessed as residual activity at 1 uM relative to control"}, "[16]": {"molecular_target": "MAP kinase-interacting serine/threonine-protein kinase 2 (Homo sapiens) (UniProt Q9HBH9)", "experiment": "Inhibition of human Mnk2 assessed as residual activity at 1 uM relative to control"}, "[17]": {"molecular_target": "Mitogen-activated protein kinase 10 (Homo sapiens) (UniProt P53779)", "experiment": "Inhibition of human JNK3 assessed as residual activity at 1 uM relative to control"}, "[18]": {"molecular_target": "Mitogen-activated protein kinase 9 (Homo sapiens) (UniProt P45984)", "experiment": "Inhibition of human JNK2alpha2 assessed as residual activity at 1 uM relative to control"}, "[19]": {"molecular_target": "Insulin receptor-related protein (Homo sapiens) (UniProt P14616)", "experiment": "Inhibition of human IRR assessed as residual activity at 1 uM relative to control"}, "[20]": {"molecular_target": "Casein kinase I isoform gamma-1 (Homo sapiens) (UniProt Q9HCP0)", "sequence (Q9HCP0 whole entry, looked up, canonical isoform)": "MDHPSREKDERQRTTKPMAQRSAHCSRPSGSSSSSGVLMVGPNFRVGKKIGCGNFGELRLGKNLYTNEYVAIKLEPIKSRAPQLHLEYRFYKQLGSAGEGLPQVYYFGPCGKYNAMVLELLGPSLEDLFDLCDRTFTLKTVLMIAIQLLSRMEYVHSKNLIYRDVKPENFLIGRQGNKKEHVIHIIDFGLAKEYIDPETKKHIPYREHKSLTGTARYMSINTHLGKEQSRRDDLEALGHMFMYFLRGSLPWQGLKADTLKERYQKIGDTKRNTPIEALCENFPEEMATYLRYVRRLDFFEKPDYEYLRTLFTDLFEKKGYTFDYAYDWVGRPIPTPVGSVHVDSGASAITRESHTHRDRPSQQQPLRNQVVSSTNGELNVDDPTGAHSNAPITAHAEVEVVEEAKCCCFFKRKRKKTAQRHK", "experiment": "Inhibition of human CK1gamma1 assessed as residual activity at 1 uM relative to control"}, "[21]": {"molecular_target": "CDK9/cyclin T1 (Homo sapiens) (UniProt O60563+P50750)", "experiment": "Inhibition of human CDK9/cyclin T1 assessed as residual activity at 1 uM relative to control", "format": "protein-complex assay"}, "[22]": {"molecular_target": "Cyclin-dependent kinase 1/cyclin B1 (Homo sapiens) (UniProt P06493+P14635)", "experiment": "Inhibition of human CDK1/cyclinB assessed as residual activity at 1 uM relative to control", "format": "protein-complex assay"}, "[23]": {"molecular_target": "Calcium/calmodulin-dependent protein kinase type II subunit gamma (Homo sapiens) (UniProt Q13555)", "experiment": "Inhibition of human CaMK2gamma assessed as residual activity at 1 uM relative to control"}, "[24]": {"molecular_target": "Tyrosine-protein kinase receptor UFO (Homo sapiens) (UniProt P30530)", "sequence (P30530 whole entry)": "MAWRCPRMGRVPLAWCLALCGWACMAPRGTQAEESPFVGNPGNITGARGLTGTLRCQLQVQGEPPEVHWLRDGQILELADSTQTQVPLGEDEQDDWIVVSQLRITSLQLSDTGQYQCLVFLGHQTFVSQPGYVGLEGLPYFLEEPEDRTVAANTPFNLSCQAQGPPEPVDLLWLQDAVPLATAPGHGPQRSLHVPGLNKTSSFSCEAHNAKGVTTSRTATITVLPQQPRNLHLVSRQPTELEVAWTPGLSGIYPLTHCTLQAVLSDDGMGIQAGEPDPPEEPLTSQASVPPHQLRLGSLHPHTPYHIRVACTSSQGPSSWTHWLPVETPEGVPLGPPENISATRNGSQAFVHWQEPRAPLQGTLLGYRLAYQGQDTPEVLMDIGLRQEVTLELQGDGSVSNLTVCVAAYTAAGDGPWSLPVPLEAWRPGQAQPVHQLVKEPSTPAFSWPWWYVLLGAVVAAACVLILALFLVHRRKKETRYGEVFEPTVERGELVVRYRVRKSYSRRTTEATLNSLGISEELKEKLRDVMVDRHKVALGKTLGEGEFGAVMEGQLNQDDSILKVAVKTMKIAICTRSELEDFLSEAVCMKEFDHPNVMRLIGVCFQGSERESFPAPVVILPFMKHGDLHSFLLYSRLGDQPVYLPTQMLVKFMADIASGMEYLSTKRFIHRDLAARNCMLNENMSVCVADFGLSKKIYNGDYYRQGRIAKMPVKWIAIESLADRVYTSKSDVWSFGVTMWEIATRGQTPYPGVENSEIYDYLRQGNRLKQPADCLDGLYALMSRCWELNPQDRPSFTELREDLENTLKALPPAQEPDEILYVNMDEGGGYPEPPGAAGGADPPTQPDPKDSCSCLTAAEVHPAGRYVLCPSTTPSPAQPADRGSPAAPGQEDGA", "experiment": "Inhibition of human Axl assessed as residual activity at 1 uM relative to control"}, "[25]": {"molecular_target": "Proto-oncogene tyrosine-protein kinase Src (Homo sapiens) (UniProt P12931)", "experiment": "Inhibition of SRC (unknown origin) assessed as residual activity at 10 uM relative to control"}, "[26]": {"molecular_target": "Proto-oncogene tyrosine-protein kinase receptor Ret (Homo sapiens) (UniProt P07949)", "experiment": "Inhibition of RET (unknown origin) assessed as residual activity at 10 uM relative to control"}, "[27]": {"molecular_target": "Glycogen synthase kinase-3 beta (Homo sapiens) (UniProt P49841)", "experiment": "Inhibition of GSK3-beta (unknown origin) assessed as residual activity at 10 uM relative to control"}, "[28]": {"molecular_target": "Epidermal growth factor receptor (Homo sapiens) (UniProt P00533)", "sequence (P00533 whole entry)": "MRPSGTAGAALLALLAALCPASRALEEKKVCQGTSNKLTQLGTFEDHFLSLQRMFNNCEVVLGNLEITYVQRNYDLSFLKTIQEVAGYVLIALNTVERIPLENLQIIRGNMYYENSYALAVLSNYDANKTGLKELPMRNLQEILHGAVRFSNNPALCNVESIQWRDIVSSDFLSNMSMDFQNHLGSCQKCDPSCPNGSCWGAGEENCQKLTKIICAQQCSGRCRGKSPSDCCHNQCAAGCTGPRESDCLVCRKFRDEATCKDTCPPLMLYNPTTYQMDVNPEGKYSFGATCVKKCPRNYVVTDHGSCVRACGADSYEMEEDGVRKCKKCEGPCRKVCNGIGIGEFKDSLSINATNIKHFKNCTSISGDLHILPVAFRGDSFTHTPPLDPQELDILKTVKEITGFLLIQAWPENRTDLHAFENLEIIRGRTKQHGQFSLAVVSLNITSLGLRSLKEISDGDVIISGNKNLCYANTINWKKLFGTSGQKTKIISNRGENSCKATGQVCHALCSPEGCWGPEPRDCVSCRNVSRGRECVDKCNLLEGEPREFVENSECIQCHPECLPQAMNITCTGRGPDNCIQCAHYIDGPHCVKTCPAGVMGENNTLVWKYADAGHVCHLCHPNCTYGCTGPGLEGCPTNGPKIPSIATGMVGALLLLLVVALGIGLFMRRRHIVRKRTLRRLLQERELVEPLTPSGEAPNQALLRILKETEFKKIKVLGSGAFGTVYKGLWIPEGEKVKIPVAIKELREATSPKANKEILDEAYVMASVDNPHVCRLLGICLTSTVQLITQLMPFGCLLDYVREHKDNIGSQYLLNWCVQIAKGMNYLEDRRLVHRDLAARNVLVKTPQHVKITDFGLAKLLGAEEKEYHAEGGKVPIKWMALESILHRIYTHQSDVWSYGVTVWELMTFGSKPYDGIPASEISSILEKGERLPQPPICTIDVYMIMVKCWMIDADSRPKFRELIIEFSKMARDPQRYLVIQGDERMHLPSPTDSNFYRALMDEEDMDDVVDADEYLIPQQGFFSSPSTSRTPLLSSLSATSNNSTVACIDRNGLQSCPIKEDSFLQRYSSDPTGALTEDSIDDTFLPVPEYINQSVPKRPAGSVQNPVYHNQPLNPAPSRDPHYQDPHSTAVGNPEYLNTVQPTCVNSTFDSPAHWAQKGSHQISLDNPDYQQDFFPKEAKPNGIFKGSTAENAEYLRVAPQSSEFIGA", "experiment": "Inhibition of EGF-R (unknown origin) assessed as residual activity at 10 uM relative to control"}, "[29]": {"molecular_target": "Aurora kinase B (Homo sapiens) (UniProt Q96GD4)", "sequence (Q96GD4 whole entry)": "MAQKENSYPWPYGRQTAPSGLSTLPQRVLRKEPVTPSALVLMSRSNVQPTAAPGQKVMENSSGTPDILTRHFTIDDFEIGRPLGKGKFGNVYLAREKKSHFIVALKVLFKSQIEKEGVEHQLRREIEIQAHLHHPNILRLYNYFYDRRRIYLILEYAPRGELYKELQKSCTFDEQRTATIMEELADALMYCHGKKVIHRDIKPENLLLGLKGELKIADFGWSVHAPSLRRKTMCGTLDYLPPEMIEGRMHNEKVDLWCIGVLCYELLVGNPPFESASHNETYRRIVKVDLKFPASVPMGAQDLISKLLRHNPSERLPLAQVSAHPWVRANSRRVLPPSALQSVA", "experiment": "Inhibition of Aurora-B (unknown origin) assessed as residual activity at 10 uM relative to control"}},
  "note": "Activity calls are given as the source filed them. No cut-off for these calls is given here.",
  "data": [
    {"compound": "O=C1Nc2ncccc2/C1=C1/Nc2ncccc2C1=O", "values": [
      {"measurement": "Activity", "setting": "[1]", "value": 100, "unit": "%"},
      {"measurement": "GI50", "setting": "CAKI-1", "value": 1020, "unit": "nM"},
      {"measurement": "GI50", "setting": "M14", "value": 391, "unit": "nM"},
      {"measurement": "GI50", "setting": "SNB-19", "value": 517, "unit": "nM"},
      {"measurement": "GI50", "setting": "KM12", "value": 387, "unit": "nM"},
      {"measurement": "Activity", "setting": "[2]", "value": 100, "unit": "%"},
      {"measurement": "Activity", "setting": "[3]", "value": 115, "unit": "%"},
      {"measurement": "Activity", "setting": "[4]", "value": 147, "unit": "%"},
      {"measurement": "Activity", "setting": "[5]", "value": 111, "unit": "%"},
      {"measurement": "Activity", "setting": "[6]", "value": 72, "unit": "%"},
      {"measurement": "Activity", "setting": "[7]", "value": 114, "unit": "%"},
      {"measurement": "Activity", "setting": "[8]", "value": 107, "unit": "%"},
      {"measurement": "Activity", "setting": "[9]", "value": 104, "unit": "%"},
      {"measurement": "Activity", "setting": "[10]", "value": 101, "unit": "%"},
      {"measurement": "Activity", "setting": "[11]", "value": 121, "unit": "%"},
      {"measurement": "GI50", "setting": "SR", "value": 2730, "unit": "nM"},
      {"measurement": "GI50", "setting": "K562", "value": 2260, "unit": "nM"},
      {"measurement": "Activity", "setting": "MCF7", "value": 12.87, "unit": "%"},
      {"measurement": "inhibition", "setting": "[12]", "value": "Active"},
      {"measurement": "Activity", "setting": "[13]", "value": 87, "unit": "%"},
      {"measurement": "Activity", "setting": "[14]", "value": 53, "unit": "%"},
      {"measurement": "Activity", "setting": "[15]", "value": 61, "unit": "%"},
      {"measurement": "Activity", "setting": "[16]", "value": 99, "unit": "%"},
      {"measurement": "Activity", "setting": "[17]", "value": 120, "unit": "%"},
      {"measurement": "Activity", "setting": "[18]", "value": 101, "unit": "%"},
      {"measurement": "Activity", "setting": "[19]", "value": 80, "unit": "%"},
      {"measurement": "Activity", "setting": "[20]", "value": 104, "unit": "%"},
      {"measurement": "Activity", "setting": "[21]", "value": 100, "unit": "%"},
      {"measurement": "Activity", "setting": "[22]", "value": 101, "unit": "%"},
      {"measurement": "Activity", "setting": "[23]", "value": 103, "unit": "%"},
      {"measurement": "Activity", "setting": "[24]", "value": 92, "unit": "%"},
      {"measurement": "Activity", "setting": "[25]", "value": 107, "unit": "%"},
      {"measurement": "Activity", "setting": "[26]", "value": 97, "unit": "%"},
      {"measurement": "Activity", "setting": "[27]", "value": 92, "unit": "%"},
      {"measurement": "Activity", "setting": "[28]", "value": 95, "unit": "%"},
      {"measurement": "Activity", "setting": "[29]", "value": 88, "unit": "%"}
    ]}
  ]
}
